Assay results published in ChEMBL document CHEMBL3608292, “Synthesis and biological evaluation of novel myrtucommulones and structural analogues that target mPGES-1 and 5-lipoxygenase” (Eur J Med Chem, 2015).

Key:
Prostaglandin E synthase = molecular target: T1, Prostaglandin E synthase (Homo sapiens, UniProt O14684); assay: Inhibition of mPGES-1 in microsomal membranes isolated from interleukin-1beta-stimulated human A549 cells using PGH2 as substrate assessed as PGE2 formation preincubated for 15 mins followed by substrate addition measured after 1 min by RP-HPLC analysis; format: cell membranes
T1 sequence (O14684 whole entry): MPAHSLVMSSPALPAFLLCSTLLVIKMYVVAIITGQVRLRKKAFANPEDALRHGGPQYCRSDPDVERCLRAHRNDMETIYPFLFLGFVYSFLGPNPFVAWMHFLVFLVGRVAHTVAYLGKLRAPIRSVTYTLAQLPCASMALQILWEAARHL
How it was run: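 A549 cells kept 16 h in DMEM with 2% FCS, then 1 ng/ml IL-1β for 72 h. Cells homogenized and sonicated, microsomes obtained by centrifugation at 10,000 × g then 174,000 × g. Microsomes in 0.1 M potassium phosphate pH 7.4 with 2.5 mM glutathione, preincubated 15 min with compound or 0.3% DMSO. 20 µM PGH₂ (final) for 1 min at 4 °C. Stopped with FeCl₂/citric acid containing 11β-PGE₂, solid-phase extraction, RP-HPLC with UV at 195 nm.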

[1] = molecular target: T2, Polyunsaturated fatty acid 5-lipoxygenase (Homo sapiens, UniProt P09917); assay: Inhibition of 5-LO in ionophore A23187-stimulated human PMNL using arachidonic acid as substrate assessed as formation of LTB4, 5(S),12(S)-DiHETE, 5-H(p)ETE preincubated for 15 mins followed by substrate and ionophore addition measured after 10 mins by HPLC analysis
T2 sequence (P09917 whole entry): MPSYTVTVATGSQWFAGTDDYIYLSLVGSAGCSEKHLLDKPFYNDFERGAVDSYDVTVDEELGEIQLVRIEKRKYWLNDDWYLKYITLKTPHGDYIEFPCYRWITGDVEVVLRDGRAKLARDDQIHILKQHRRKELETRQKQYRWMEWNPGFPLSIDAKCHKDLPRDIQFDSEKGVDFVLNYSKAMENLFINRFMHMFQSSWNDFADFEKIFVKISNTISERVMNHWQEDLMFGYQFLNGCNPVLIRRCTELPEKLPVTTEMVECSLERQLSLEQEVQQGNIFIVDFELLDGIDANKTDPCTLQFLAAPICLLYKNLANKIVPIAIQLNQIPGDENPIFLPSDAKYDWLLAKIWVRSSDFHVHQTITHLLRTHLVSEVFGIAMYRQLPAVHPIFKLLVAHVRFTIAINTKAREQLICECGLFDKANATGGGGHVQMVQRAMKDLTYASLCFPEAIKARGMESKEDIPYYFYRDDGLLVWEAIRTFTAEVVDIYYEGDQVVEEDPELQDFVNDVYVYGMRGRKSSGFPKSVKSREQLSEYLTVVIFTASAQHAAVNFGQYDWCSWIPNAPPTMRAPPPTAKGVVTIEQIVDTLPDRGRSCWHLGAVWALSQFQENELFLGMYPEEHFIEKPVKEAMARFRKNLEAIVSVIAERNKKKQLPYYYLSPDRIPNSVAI

[2] = molecular target: T2, Polyunsaturated fatty acid 5-lipoxygenase; assay: Inhibition of recombinant human 5-LO expressed in Escherichia coli BL21 using arachidonic acid as substrate assessed as formation of LTB4, 5(S),12(S)-DiHETE, 5-H(p)ETE preincubated for 5 to 10 mins followed by substrate addition measured after 10 mins by HPLC
[3] = molecular target: T2, Polyunsaturated fatty acid 5-lipoxygenase; assay: Inhibition of recombinant human 5-LO expressed in Escherichia coli BL21 using arachidonic acid as substrate assessed as formation of all-trans isomer of LTB4, 5-H(P)ETE preincubated for 5 to 10 mins followed by substrate addition measured after 10 mins by HPLC analysis
[4] = molecular target: T2, Polyunsaturated fatty acid 5-lipoxygenase; assay: Inhibition of 5-LO in human PMNL using arachidonic acid as substrate preincubated for 10 mins followed by substrate addition measured after 10 mins by HPLC analysis
[5] = molecular target: Prostaglandin G/H synthase 1 (Homo sapiens, UniProt P23219); assay: Inhibition of COX-1 in human platelet using arachidonic acid as substrate assessed as formation of 12-HHT preincubated for 10 mins followed by substrate addition measured after 5 mins by HPLC analysis
Prostaglandin G/H synthase 1, sequence (P23219 whole entry): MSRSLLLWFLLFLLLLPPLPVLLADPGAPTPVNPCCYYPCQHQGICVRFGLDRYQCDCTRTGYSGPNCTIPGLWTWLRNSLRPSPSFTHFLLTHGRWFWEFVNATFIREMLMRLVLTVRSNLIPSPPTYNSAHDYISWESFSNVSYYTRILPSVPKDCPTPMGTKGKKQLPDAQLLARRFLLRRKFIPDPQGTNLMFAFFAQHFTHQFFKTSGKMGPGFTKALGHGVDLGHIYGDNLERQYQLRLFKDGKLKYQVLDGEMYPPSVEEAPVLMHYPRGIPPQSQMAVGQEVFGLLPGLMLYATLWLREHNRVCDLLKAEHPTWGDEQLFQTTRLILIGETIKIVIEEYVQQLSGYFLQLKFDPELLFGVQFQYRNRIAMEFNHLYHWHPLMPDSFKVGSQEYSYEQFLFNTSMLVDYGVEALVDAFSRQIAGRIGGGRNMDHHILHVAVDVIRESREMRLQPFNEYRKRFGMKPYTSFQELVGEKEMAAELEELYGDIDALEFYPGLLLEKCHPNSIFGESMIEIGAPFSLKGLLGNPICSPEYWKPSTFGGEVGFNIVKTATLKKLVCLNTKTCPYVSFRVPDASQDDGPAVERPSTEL

Jurkat = assay: Cytotoxicity against human Jurkat cells assessed as induction of cell death after 48 hrs by MTT assay; format: functional, cell-based
How it was run: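 Jurkat T cells grown in RPMI 1640 with 10% heat-inactivated FCS, 10 mM HEPES, penicillin/streptomycin at 37 °C, 5% CO₂. Seeded at 2 × 10⁴ per well. Compounds or 0.3% DMSO vehicle added for 48 h. MTT then added until blue staining, cells lysed overnight in 10% SDS/20 mM HCl, absorbance read at 570 nm. Three to four independent experiments.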

IC50 (Prostaglandin E synthase): 1 µM
IC50 [1]: 3.2 µM
IC50 [2]: 5 µM
IC50 [3]: 15 µM
IC50 [4]: 1.8 µM
IC50 [5]: 17 µM
SMILES: CC(C)C(=O)c1c(O)c([C@H](C2=C(O)C(C)(C)C(=O)C(C)(C)C2=O)C(C)C)c(O)c([C@H](C2=C(O)C(C)(C)C(=O)C(C)(C)C2=O)C(C)C)c1O [MYRTUCOMMULONE A]
EC50 (Jurkat): 2.4 µM
